Measured values published in ChEMBL document CHEMBL2021803, “Antitumor agents. 289. Design, synthesis, and anti-breast cancer activity in vivo of 4-amino-2H-benzo[h]chromen-2-one and 4-amino-7,8,9,10-tetrahydro-2H-benzo[h]chromen-2-one analogues with improved water solubility” (J Nat Prod, 2012).
Converted amounts (≈) assume the structure as drawn. The source made the active and inactive calls. No cut-off for these calls is given here.

Tests used:
[1] = Solubility of the compound in water; type: physicochemical
KB = assay: Cytotoxicity against human KB cells after 72 hrs by SRB assay; type: functional, cell-based
[2] = Cytotoxicity against human KBVIN cells after 72 hrs by SRB assay; type: functional, cell-based
A549 = assay: Cytotoxicity against human A549 cells after 72 hrs by SRB assay; type: functional, cell-based
DU-145 = assay: Cytotoxicity against human DU145 cells after 72 hrs by SRB assay; type: functional, cell-based
SK-BR-3 = assay: Cytotoxicity against human SKBR3 cells after 72 hrs by SRB assay; type: functional, cell-based
Mus musculus [3] = assay: Reduction in ductal branching in Brca/p53 mutant mouse at 0.1 mg, ip administered daily for 10 days; type: functional, organism-based
How it was run: (§1)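 Three-month-old wild-type or Brca1/p53 Cre mutant mice (mixed C57BL/6 × 129/Sv) given 0.1 mg i.p. daily (DMSO stock […] diluted in 40% PEG and 0.9% NaCl at dosing); vehicle controls. Fourth-pair mammary glands whole-mounted, Carnoy's fixed 3 h, Carmine alum stained overnight. Branching points counted in three random areas totaling about 2 mm².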

Mus musculus [4] = assay: Reduction in ductal branching in Brca/p53 mutant mouse mammary gland at 0.1 mg, ip administered daily for 10 days by immunostaining technique; type: functional; parameters: scale not given: the % may be the effect or the level left; details: in the assay text read “Carmine alum whole-mount staining” for “immunostaining technique”; how it was run: as §1
Mus musculus [5] = assay: Reduction in ductal branching in wild type mouse mammary gland at 0.1 mg, ip administered daily for 10 days by immunostaining technique; type: functional, organism-based; parameters: scale not given: the % may be the effect or the level left; details: in vivo, 240 h; how it was run: as §1
Mus musculus [6] = assay: Antiproliferative activity of Brca/p53 mutant mouse mammary epithelial cells assessed as reduction in DNA synthesis at 0.1 mg, ip administered daily for 10 days by BrdU-based immunostaining method; type: functional, Epithelial cell; parameters: scale not given: the % may be the effect or the level left
How it was run: (§2)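 Three-month-old mice (C57BL/6 × 129/Sv mixed background; wild-type or Brca1/p53 Cre mutant) dosed i.p. daily, 0.1 mg in 10 μL of […] DMSO stock plus 30 μL 40% PEG and 60 μL 0.9% NaCl, made fresh; vehicle controls. Paraffin sections, citrate pH 6.0 microwave retrieval 20 min, anti-BrdU 1:1000, ABC detection; BrdU-positive cells averaged over 15 ducts.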

Mus musculus [7] = assay: Antiproliferative activity of wild type mouse mammary epithelial cells assessed as reduction in DNA synthesis at 0.1 mg, ip administered daily for 10 days by BrdU-based immunostaining method; type: organism-based, Epithelial cell; details: in vivo, 240 h; how it was run: as §2
Mus musculus [8] = assay: Induction of apoptosis in Brca/p53 mutant mouse mammary gland assessed as increase in cleaved caspase-3 at 0.1 mg, ip administered daily for 10 days by immunohistochemical staining method relative to vehicle-treated control; type: functional
How it was run: (§3)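 Wild-type or Brca1/p53 Cre mutant mice (C57BL/6 × 129/Sv), three months old, dosed i.p. daily with 0.1 mg in DMSO/40% PEG/0.9% NaCl (10:30:60 μL), made fresh; vehicle controls. Mammary glands fixed in 4% paraformaldehyde at 4 °C overnight, paraffin-embedded, cut into 5-μm sections. Retrieval by boiling in citrate pH 6.0, then rabbit polyclonal anti-cleaved caspase-3. Read as percentage of positive cells per duct.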

Mus musculus [9] = assay: Induction of apoptosis in wild type mouse mammary gland assessed as increase in cleaved caspase-3 at 0.1 mg, ip administered daily for 10 days by immunohistochemical staining method relative to vehicle-treated control; type: organism-based; details: in vivo, 240 h; how it was run: as §3
Mus musculus [10] = assay: Induction of apoptosis in Brca/p53 mutant mouse mammary gland assessed as increase in cytoplasmic localization of cleaved caspase-3 at 0.1 mg, ip administered daily for 10 days by immunohistochemical staining method; type: functional, organism-based; how it was run: as §3
Mus musculus [11] = assay: Induction of apoptosis in Brca/p53 mutant mouse mammary gland assessed as increase in perinuclear localization of cleaved caspase-3 at 0.1 mg, ip administered daily for 10 days by immunohistochemical staining method; type: functional, organism-based; how it was run: as §3

SMILES	IC50 (KB; Homo sapiens, KB, 72 h)	IC50 ([2]; Homo sapiens, KBVIN, 72 h)	IC50 (A549; Homo sapiens, A549, 72 h)	IC50 (DU-145; Homo sapiens, DU-145, 72 h)	IC50 (SK-BR-3; Homo sapiens, SK-BR-3, 72 h)	IC50 (KB; kb)	IC50 ([2]; kbvin)	IC50 (A549; a549)	IC50 (DU-145; du-145)	IC50 (SK-BR-3; sk-br-3)	further results
COc1ccc(Nc2cc(=O)oc3c2ccc2ccccc23)cc1	110 nM	130 nM	170 nM	110 nM	130 nM						solubility [1]: 0.69 µg/mL (≈ 2.17 µM); Activity (Mus musculus [3]): Active; Activity (Mus musculus [4]): 75%; Activity (Mus musculus [5]): 15%; Activity (Mus musculus [6]): 55%; Activity (Mus musculus [7]): Non-toxic
Nc1cccc2c(Nc3cc(=O)oc4c3ccc3ccccc34)cccc12 [listing 1 of 2 here]						210 nM	170 nM	240 nM	180 nM	240 nM	
Nc1ccccc1Nc1cc(=O)oc2c3c(ccc12)CCCC3 [listing 1 of 2 here]	4900 nM	5200 nM	5000 nM	5000 nM	5200 nM						
Nc1ccc(Nc2cc(=O)oc3c4c(ccc23)CCCC4)cc1 [listing 1 of 3 here]	56 nM	53 nM	58 nM	53 nM	74 nM						Activity (Mus musculus [4]): 70%; Activity (Mus musculus [5]): 15%; fold change (FC) (Mus musculus [8]): 4.5; fold change (FC) (Mus musculus [9]): 4
CN(C)c1ccc(Nc2cc(=O)oc3c2ccc2ccccc23)cc1 [listing 1 of 2 here]	600 nM	350 nM	430 nM	360 nM	300 nM						
Nc1ccc(Nc2cc(=O)oc3c4c(ccc23)CCCC4)cc1 [listing 2 of 3 here]						69 nM	65 nM	62 nM	66 nM	85 nM	
CN(C)c1ccc(Nc2cc(=O)oc3c4c(ccc23)CCCC4)cc1 [listing 1 of 2 here]						380 nM	390 nM	440 nM	330 nM	490 nM	
O=c1cc(NC2CCN(Cc3ccccc3)CC2)c2ccc3c(c2o1)CCCC3 [listing 1 of 2 here]	6500 nM	6200 nM	7000 nM	5800 nM	7700 nM						
Nc1ccc(Nc2cc(=O)oc3c4c(ccc23)CCCC4)cc1 [listing 3 of 3 here]											Activity (Mus musculus [3]): Active; Activity (Mus musculus [6]; Epithelial cell): inactive; Activity (Mus musculus [10]): Active; Activity (Mus musculus [11]): Active
Nc1cccc2c(Nc3cc(=O)oc4c3ccc3ccccc34)cccc12 [listing 2 of 2 here]	160 nM	150 nM	160 nM	150 nM	200 nM						
Nc1cccc(Nc2cc(=O)oc3c4c(ccc23)CCCC4)c1 [listing 1 of 2 here]						480 nM	450 nM	500 nM	340 nM	560 nM	
CN(C)c1ccc(Nc2cc(=O)oc3c2ccc2ccccc23)cc1 [listing 2 of 2 here]						470 nM	410 nM	590 nM	300 nM	270 nM	
COc1ccc(Nc2cc(=O)oc3c4c(ccc23)CCCC4)cc1	37 nM	46 nM	49 nM	38 nM	64 nM						Activity (Mus musculus [3]): Active; Activity (Mus musculus [4]): 65%; Activity (Mus musculus [5]): 15%; Activity (Mus musculus [6]; Epithelial cell): inactive
O=c1cc(NC2CCN(Cc3ccccc3)CC2)c2ccc3ccccc3c2o1 [listing 1 of 2 here]	8300 nM	7600 nM	> 10000 nM	> 10000 nM	> 10000 nM						
Nc1ccc(Nc2cc(=O)oc3c2ccc2ccccc23)cc1 [listing 1 of 3 here]	54 nM	44 nM	55 nM	40 nM	38 nM						solubility [1]: 33.9 µg/mL (≈ 112 µM); Activity (Mus musculus [4]): 69%; Activity (Mus musculus [5]): 15%; Activity (Mus musculus [6]): 81%; Activity (Mus musculus [7]): Non-toxic; fold change (FC) (Mus musculus [8]): 4.8; fold change (FC) (Mus musculus [9]): 2.1
Nc1cccc(Nc2cc(=O)oc3c4c(ccc23)CCCC4)c1 [listing 2 of 2 here]	440 nM	470 nM	400 nM	440 nM	480 nM						
Nc1ccccc1Nc1cc(=O)oc2c3c(ccc12)CCCC3 [listing 2 of 2 here]						7400 nM	7000 nM	8000 nM	> 10000 nM	8700 nM	
Nc1cccc(Nc2cc(=O)oc3c2ccc2ccccc23)c1 [listing 1 of 2 here]						170 nM	150 nM	150 nM	180 nM	240 nM	
O=c1cc(NC2CCN(Cc3ccccc3)CC2)c2ccc3c(c2o1)CCCC3 [listing 2 of 2 here]						9100 nM	8300 nM	> 10000 nM	8300 nM	9300 nM	
Nc1ccc(Nc2cc(=O)oc3c2ccc2ccccc23)cc1 [listing 2 of 3 here]						48 nM	47 nM	54 nM	49 nM	53 nM	
Nc1ccccc1Nc1cc(=O)oc2c1ccc1ccccc12 [listing 1 of 2 here]	> 10000 nM	> 10000 nM	> 10000 nM	> 10000 nM	> 10000 nM						
Nc1ccccc1Nc1cc(=O)oc2c1ccc1ccccc12 [listing 2 of 2 here]						8200 nM	9000 nM	9100 nM	8700 nM	9500 nM	
CN(C)c1ccc(Nc2cc(=O)oc3c4c(ccc23)CCCC4)cc1 [listing 2 of 2 here]	720 nM	540 nM	540 nM	470 nM	770 nM						
O=c1cc(NC2CCN(Cc3ccccc3)CC2)c2ccc3ccccc3c2o1 [listing 2 of 2 here]						> 10000 nM	9400 nM				
Nc1ccc(Nc2cc(=O)oc3c2ccc2ccccc23)cc1 [listing 3 of 3 here]											Activity (Mus musculus [3]): Active; Activity (Mus musculus [10]): Active; Activity (Mus musculus [11]): Active
Nc1cccc(Nc2cc(=O)oc3c2ccc2ccccc23)c1 [listing 2 of 2 here]	120 nM	160 nM	190 nM	150 nM	150 nM						
